Measured values: ChEMBL document CHEMBL1124289, “6-(Alkylamino)-9-benzyl-9H-purines. A new class of anticonvulsant agents” (1988)

What was measured:
Type in all cases: functional
[1] = tested on: Rattus norvegicus; experiment: Ability to protect Sprague-Dawley male rats against maximal electroshock-induced seizures (MES) intraperitoneally. Inhibition at 25 mg/kg; conditions: ip, route intraperitoneal
Outline: (§1)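 Male Sprague-Dawley rats dosed with compound as a solution or fine dispersion in water or 5% methylcellulose, then given maximal electroshock. Protection means abolition of the hind-limb extensor component.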

[2] = tested on: Rattus norvegicus; experiment: Protective effects in maximal electroshock induced seizures in rats following i.p. administration.; conditions: ip
Outline: (§2)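 Male Sprague-Dawley rats, compound given orally or ip as a solution or fine dispersion in water or 5% methylcellulose before maximal electroshock. ED50 is the dose protecting 50% against hind-limb extension, by the Miller–Tainter method. Either ≥12 animals per dose at four doses (with standard error) or three doses with six animals per point.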

[3] = tested on: Rattus norvegicus; experiment: Ability to protect Sprague-Dawley male rats against maximal electroshock-induced seizures (MES) per orally; Inhibition at 25 mg/kg; conditions: po; outline: as §1
[4] = organism: Rattus norvegicus; experiment: Ability to protect Sprague-Dawley male rats against maximal electroshock-induced seizures (MES) perorally; conditions: po; outline: as §2
[5] = tested on: Rattus norvegicus; experiment: Ability to protect Sprague-Dawley male rats against maximal electroshock-induced seizures (MES) intraperitoneally; Inhibition at 12.5 mg/kg; conditions: ip, route intraperitoneal; outline: as §1

| Structure (SMILES) | inhibition in vivo at 25 mg/kg [1] [%] | ED50 [2] [mg/kg] | other results |
| --- | --- | --- | --- |
| C[C@H](c1ccccc1)n1cnc2c(N(C)C)ncnc21 | 33 | – | – |
| CN(C)c1ncnc2c1ncn2Cc1ccccc1N | – | 20 | – |
| CN(C)c1ncnc2c1ncn2CC1CCCCC1 | 0 | – | – |
| CN(C)c1ncnc2c1ncn2Cc1ccc(Cl)c(Cl)c1 | 0 | – | – |
| Nc1ncnc2c1ncn2Cc1ccccc1 [9-BENZYL-9H-ADENINE] | 33 | – | – |
| OCCNc1ncnc2c1ncn2Cc1ccccc1 | 84 | – | inhibition in vivo at 25 mg/kg [3]: 17% |
| CN(C)c1ncnc2c1ncn2Cc1cccc(Br)c1 | – | 13 | – |
| CN(C)c1ncnc2c1ncn2Cc1ccc(Cl)cc1 | 0 | – | – |
| CN(C)c1ncnc2c1ncn2Cc1ccccc1Cl | 84 | – | – |
| CN(C)c1ncnc2c1ncn2Cc1ccc([N+](=O)[O-])cc1 | 0 | – | – |
| CN(C=O)c1ncnc2c1ncn2Cc1ccccc1 | 0 | – | – |
| CN(C)c1ncnc2c1ncn2Cc1ccccc1 | – | 6 | ED50 [4]: 12 mg/kg |
| COc1ccc(Cn2cnc3c(N(C)C)ncnc32)cc1 | 0 | – | – |
| COc1cccc(Cn2cnc3c(N(C)C)ncnc32)c1 | – | 12.5 | – |
| Cc1cccc(Cn2cnc3c(N(C)C)ncnc32)c1 | – | 25 | – |
| CN(C)c1ncnc2c1ncn2Cc1cccc(C(F)(F)F)c1 | – | 12 | – |
| c1ccc(Cn2cnc3c(N4CCC4)ncnc32)cc1 | 17 | – | – |
| CSc1ncnc2c1ncn2Cc1ccccc1 [9-BENZYL-6-METHYLSULFANYL-9H-PURINE] | 30 | – | – |
| CNc1ncnc2c1ncn2Cc1ccccc1 | – | 5 | ED50 [4]: 12 mg/kg |
| CN(C)c1ncnc2c1ncn2-c1ccccc1 | – | – | inhibition in vivo at 12.5 mg/kg [5]: 0% |
| CN(C)c1ncnc2c1ncn2Cc1cccc(C#N)c1 | 17 | – | – |
| Cc1ccc(Cn2cnc3c(N(C)C)ncnc32)cc1 | 0 | – | – |
| CN(C)c1ncnc2c1ncn2Cc1ccccc1[N+](=O)[O-] | – | 25 | – |
| CN(C)c1ncnc2c1ncn2Cc1cccc(Cl)c1 | – | 4.5 | ED50 [4]: 18 mg/kg |
| CN(C)c1ncnc2c1ncn2Cc1ccc(O)cc1 | 0 | – | – |
| Oc1ncnc2c1ncn2Cc1ccccc1 | 17 | – | – |

| Structure (SMILES) | inhibition in vivo at 25 mg/kg [1] [%] | ED50 [2] [mg/kg] | other results |
| --- | --- | --- | --- |
| CN(C)c1ncnc2c1ncn2Cc1cccc(F)c1 | – | 8.4 | – |
| CN(c1ncnc2c1ncn2Cc1ccccc1)C1CCCC1 | 17 | – | – |
| CN(C)c1ncnc2c1ncn2Cc1cccc(O)c1 | 0 | – | – |
| CN(C)c1ncnc2c1ncn2Cc1cccs1 | – | 10 | – |
| c1ccc(Cn2cnc3c(NC4CC4)ncnc32)cc1 | – | 8.6 | – |
| COc1ccccc1Cn1cnc2c(N(C)C)ncnc21 | 0 | – | – |
| c1ccc(Cn2cnc3c(Nc4ccccc4)ncnc32)cc1 | 0 | – | – |
| CC(C)N(C)c1ncnc2c1ncn2Cc1ccccc1 | 17 | – | – |
| CN(C)c1ncnc2c1ncn2Cc1cccc(OCc2ccccc2)c1 | 33 | – | – |
| Cc1ccccc1Cn1cnc2c(N(C)C)ncnc21 | – | 9 | – |
| CN(C)c1ncnc2c1ncn2Cc1ccc(F)cc1 | 33 | – | – |
| C[C@@H](c1ccccc1)n1cnc2c(N(C)C)ncnc21 | 33 | – | – |
| CN(C)c1ncnc2c1ncn2Cc1cc(Cl)cc(Cl)c1 | – | 7 | – |
| CN(C)c1ncnc2c1ncn2Cc1cccc(I)c1 | – | 11 | – |
| CN(C)c1ncnc2c1ncn2Cc1ccc(C#N)cc1 | 0 | – | – |
| c1ccc(Cn2cnc3cncnc32)cc1 [9-BENZYL-9H-PURINE] | 33 | – | – |
| CN(C)c1ncnc2c1ncn2Cc1ccco1 | – | 18 | – |
| COc1ncnc2c1ncn2Cc1ccccc1 [9-BENZYL-6-METHOXY-9H-PURINE] | – | 10 | ED50 [4]: 21 mg/kg |
| CN(C)c1ncnc2c1ncn2C | 33 | – | – |
| CCN(C)c1ncnc2c1ncn2Cc1ccccc1 | – | 8 | ED50 [4]: 30 mg/kg |
| CN(C)c1ncnc2c1ncn2Cc1ccccc1F | – | 8.8 | – |
| O=C1NC(=O)C(c2ccccc2)(c2ccccc2)N1 [PHENYTOIN] | – | 9.6 | ED50 [4]: 20 mg/kg |
| CN(C)c1ncnc2c1ncn2Cc1ccc(N)cc1 | – | 25 | – |
| CN(C)c1ncnc2c1ncn2CCc1ccccc1 | 33 | – | – |
| CN(C)c1ncnc2c1ncn2Cc1cccc([N+](=O)[O-])c1 | 17 | – | – |
